# Rows were chosen to be rich in hits. Some 2.1% of all compounds tested hit in one or more screens of this group.
# Calpain2 inh = inhibitors of pig calpain II. purified calpain II, fluorogenic peptide substrate, 30 min. inhibition, % at 16 µM. actives 0.37% (n = 220,000). AID 1236;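 active = inhibition above about 50%, limit read from the data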
# Pf gametocyte = inhibitors of late stage P. falciparum gametocyte viability | P. falciparum stage V gametocytes, ATP luminescence, 24 h | inhibition, % at 10.9 µM | actives 0.065% (n = 150,000) | AID 743093;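 active = inhibition above the mean plus 3 SD of compounds within the control limits, set per campaign, cut at about 38% in these data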
# Wee1 degr inh = human Wee1 degradation inhibition, primary screen; HeLa Luc-Wee1K328M stability, luciferase luminescence; 100% = proteasome inhibitor MG132 effect; reporter increase, % at 5 µM; actives 1.2% (n = 220,000); AID 1321;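 active = activation above the mean of all tested compounds plus 3 SD, set per screening run, cut at about 8.8% in these data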;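 also: cells exposed to compound for 20 h before luminescence read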
# Target sequence (P30291 whole entry K328M): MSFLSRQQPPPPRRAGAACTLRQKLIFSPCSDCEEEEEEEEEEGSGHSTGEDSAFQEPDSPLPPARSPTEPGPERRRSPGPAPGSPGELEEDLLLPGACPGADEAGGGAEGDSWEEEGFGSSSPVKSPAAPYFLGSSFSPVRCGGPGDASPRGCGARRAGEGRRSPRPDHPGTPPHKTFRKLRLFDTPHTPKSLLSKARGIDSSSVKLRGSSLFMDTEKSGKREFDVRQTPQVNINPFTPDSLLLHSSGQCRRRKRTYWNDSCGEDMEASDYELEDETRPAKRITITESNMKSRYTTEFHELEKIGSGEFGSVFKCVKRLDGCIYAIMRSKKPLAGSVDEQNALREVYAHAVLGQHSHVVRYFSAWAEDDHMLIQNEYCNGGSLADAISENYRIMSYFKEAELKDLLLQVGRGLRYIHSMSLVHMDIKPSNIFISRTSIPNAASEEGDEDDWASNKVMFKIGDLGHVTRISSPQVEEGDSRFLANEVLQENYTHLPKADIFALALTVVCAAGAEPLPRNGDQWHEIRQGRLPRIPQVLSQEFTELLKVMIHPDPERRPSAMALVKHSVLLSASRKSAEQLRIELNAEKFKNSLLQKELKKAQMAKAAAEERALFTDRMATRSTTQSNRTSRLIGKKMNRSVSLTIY
# TNF death inh = blocks TNF-alpha induced death of Jurkat FADD-/- cells. Jurkat FADD-/- TNF necroptosis rescue, ATP luminescence, 24 h; 0 = TNF only, 100 = no-TNF cells. activation (protection from cell death), % at 10 µM. actives 0.068% (n = 220,000);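 active = activation, meaning protection from cell death, of at least 50% relative to plate controls; inactive = activation below 50%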;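 also: necroptosis triggered by 40 ng/mL TNF-alpha added together with compound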
# zVAD death inh = L929 zVAD cell death inhibition | L929 zVAD necroptosis rescue, ATP luminescence, 24 h; with zVAD 60 µM | viability rescue, % at 10 µM | actives 0.38% (n = 220,000) | AID 1377;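 active = activation, scaled between plate controls, above about 75%, limit read from the data; inactive = activation under that limit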
# RBBP9 inh = inhibitors of human serine hydrolase RBBP9 | O75884 | recombinant RBBP9, FP-Rh probe fluorescence polarization | inhibition, % at 7.94 µM | actives 0.2% (n = 220,000);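 active = inhibition above the campaign mean of all tested compounds plus 3 SD, cut at about 14% in these data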
#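 Measured by: FP readout at 525/598 nm; material: recombinant human RBBP9; also added: Serine-hydrolase probe FP-Rh, 375 nM pre-mixing; medium: Tris buffer pH 8.0, NaCl, Pluronic; replication: one well per compound; doses: one concentration, 7.94 µM nominal, 0.794% DMSO; timing: preincubation 30 min plus labeling 45 min at 25 °C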
# Numbers stand for hits; 0 = inactive; - = no result given; ! = not active in a repeat.
SMILES,Calpain2 inh,Pf gametocyte,Wee1 degr inh,TNF death inh,zVAD death inh,RBBP9 inh
O=C(c1ccc([N+](=O)[O-])cc1[N+](=O)[O-])N1CCc2ccccc21,-,0,-,-,-,-
Cc1ccc(C)c(/C=C(\C(=O)O)c2ccc(S(=O)(=O)N3CCCCC3)s2)c1,0,-,0,0,0,0
CCN1C(=O)/C(=C\c2cn(-c3ccccc3)nc2-c2cccnc2)SC1=S,51,-,0,0,0,0
COc1ccc(C2=[N+](C)CCn3cccc32)c(OC)c1,0,-,0,0,0,0
COc1ccc2nc(NC(=O)c3cccs3)sc2c1,0,0,9.5,0,0,0
COCCN(C(=O)CNC(=O)c1cccs1)C(C(=O)NC1CCCC1)c1cccs1 (stereo not drawn),0,0,9.8,0,0,0
O=C1OC(c2ccccc2)C2(CCCC2)C(=O)C12CCCC2 (stereo not drawn),0,0,0,0,0,0
O=C(CN1CCN(c2ncccn2)CC1)Nc1ccccc1-n1cccc1,0,0,0,0,0,0
O=C1OC(c2cccc([N+](=O)[O-])c2)C2(CCCC2)C(=O)C12CCCCC2 (stereo not drawn),53,-,0,0,0,0
CCOC(=O)C1=C(C)N(CC(C)C)C(=O)C1,0,0,0,0,0,0
O=C(CNC(=S)N(CCCN1CCOCC1)Cc1cccs1)NC1CCCCC1,0,-,0,0,0,0
COc1cc(C(O)P(=O)(OCCC(C)C)c2ccc(N(C)C)cc2)cc(OC)c1OC (stereo not drawn),0,0,0,0,0,0
O=S(=O)(c1ccc(NCCc2c[nH]c3ccccc23)nc1)N1CCOCC1,0,0,0,0,0,0
COc1ccc2nc(N3CCCC3)c(C#N)cc2c1,0,-,8.9,0,0,0
Clc1ccc(-c2cn3c(n2)CCC3)cc1,0,0,9.4,0,0,0
COc1cc(N/C=C(\C(C)=O)c2ccccc2)cc(OC)c1,65,-,0,0,0,0
Cc1ccccc1NC(=S)NCCC(c1ccccc1)c1ccccc1,78,-,0,0,0,0
C=CCn1c(SCC(=O)N2CCc3ccccc3C2)nnc1-c1ccncc1,0,-,0,0,0,0
O=[N+]([O-])c1ccc(COc2ncnc3ccccc23)cc1,0,0,0,0,0,0
CCCCCCCCCCn1c2c(c(=N)c3c1CCC3)CCC2,54.3,-,0,0,0,0
CCOc1ccc(NC(=O)CN2CCN(CC(=O)Nc3cc(OC)cc(OC)c3)CC2)cc1,0,0,13,0,0,0
O=C(/C=C/c1ccc([N+](=O)[O-])cc1)NCCSc1ccccc1,56.6,-,0,0,0,0
CCCCP(=O)(CCCC)Cc1ccccc1O,0,0,9.4,0,0,0
Cn1nnnc1SCC(=O)NC1CCCCC1,56.8,-,0,0,0,0
CC(=O)Nc1ccc(S(=O)(=O)N2CCN(C)CC2)cc1,0,0,0,0,0,0
SMILES,Calpain2 inh,Pf gametocyte,Wee1 degr inh,TNF death inh,zVAD death inh,RBBP9 inh
CN(C(=O)CCn1c(=S)oc2ccccc21)c1ccc(F)cc1,0,0,0,0,0,0
CCc1ccc(C(=O)Nc2ccc(C)c(NS(C)(=O)=O)c2)cc1,0,0,0,0,0,0
O=C(CSc1nc2ccccc2c(=O)n1-c1ccc(F)c(Cl)c1)Nc1cccc(S(=O)(=O)N2CCOCC2)c1,0,0,0,0,0,0
COc1ccc(CCN(C)CCCN2CC(c3ccccc3)CC2=O)cc1OC (stereo not drawn),0,42,0,0,0,0
N#CC1=C(SCC(=O)c2ccccc2)NC2=C(C(=O)CCC2)C1c1ccco1 (stereo not drawn),0,0,9.8,0,0,0
COc1ccc(C2CC(=O)N(CCCN(C)CCc3ccc(OC)c(OC)c3)C2)cc1 (stereo not drawn),0,-,0,0,0,0
O=C(O)c1cc(NN=Nc2cccc([N+](=O)[O-])c2)cc([N+](=O)[O-])c1,0,0,0,0,0,0
COc1ccc(CN2CCN(S(=O)(=O)c3ccc(NC(C)=O)cc3)CC2)cc1,0,0,0,0,0,0
CC(C)n1c(=S)[nH]c2cc(Cl)ccc21,0,0,10.6,0,0,0
O=[N+]([O-])c1cccc(S(=O)(=O)Nc2nc3ccccc3nc2Nc2cccc(S(=O)(=O)N3CCCCC3)c2)c1,82.0,0,0,0,0,0
O=C(O)/C=C/C(=O)Nc1ccc2c(c1)C(=O)c1ccccc1C2=O,0,0,9.9,0,0,0
CCn1c(CNC(=O)Cc2ccc(OC)cc2)nnc1SCC(=O)Nc1nccs1,0,-,11,0,0,0
Cc1cc(/C=C2\SC(=S)NC2=O)c(C)n1-c1ccc(O)cc1,0,0,0,0,0,0
CC(C)(C)NC(=O)NC(=O)CN1CCN(c2ccc(O)cc2)CC1,74.1,0,0,0,0,0
COC(C(=O)Nc1ccc(Br)cc1F)c1ccccc1 (stereo not drawn),0,-,0,91,0,0
O=C(CCCn1cnc([N+](=O)[O-])n1)Nc1ccc(F)c(Cl)c1,0,0,9.9,0,0,0
CCOC(=O)/C(C#N)=C/c1c[nH]c2ccccc12,0,0,10.1!,0,0,0
CCCCNC(=S)N/N=C/c1cc(C)ccc1C,0,0,0,0,0,0
O=C1C2C3C=CC(C2C(=O)N1c1ccccc1O)C1C2C(=O)N(c4ccccc4O)C(=O)C2C31 (stereo not drawn),0,0,8.8,0,0,0
O=C(CNC(=O)c1ccc(-c2ccccc2)cc1)OCc1c(Cl)cccc1Cl,0,-,0,0,0,0
NS(=O)(=O)c1cccc(NC(=O)Nc2ccccc2)c1,0,0,0,0,0,0
O=C(Nc1nc2c(s1)CN(Cc1ccccc1)CC2)c1cccc(S(=O)(=O)N2CCc3ccccc32)c1,0,0,11.7,0,0,0
Cc1ccc(CNC(=O)C2CCN(S(=O)(=O)N3CCCCC3)CC2)cc1,0,40,0,0,0,0
CSc1nc(Oc2ccccc2)c2sccc2n1,54,-,0,0,0,0
COc1ccc(-c2nnc3sc(COc4ccccc4)nn23)cc1,0,0,0,0,0,0
SMILES,Calpain2 inh,Pf gametocyte,Wee1 degr inh,TNF death inh,zVAD death inh,RBBP9 inh
CC1CCCC(NC(=O)CSc2nnnn2C)C1C (stereo not drawn),0,0,0,0,0,0
Cc1ccc(N(CCCCN2C(=O)c3ccccc3C2=O)C(=O)c2ccc(Cl)s2)cc1,50,0,0,0,0,0
COc1ccc(-c2cc(C(=O)Nc3ccccc3O)c3ccccc3n2)cc1OC,0,0,0,0,0,0
CCN(CC)C(=O)CSc1nc2ccsc2c(=O)n1CCCC(=O)NCCc1ccc(S(N)(=O)=O)cc1,0,0,0,0,0,0
O=C(CCN1C(=O)/C(=C/c2ccc3c(c2)OCO3)SC1=S)Nc1ccccc1,58.0,-,0,0,0,0
O=C1C2C3C=CC(C2C(=O)N1c1ccc(O)cc1)C1C2C(=O)N(c4ccc(O)cc4)C(=O)C2C31 (stereo not drawn),0,0,0,0,0,0
S=C(Nc1ccccc1)N1CCN(C/C=C/c2ccccc2)CC1,0,0,10,0,0,0

# High-throughput results as filed in PubChem.
